The record followed here is PubChem BioAssay.

Values without a mark were called inactive. Inconclusive results are not listed. Active and inactive are the calls of the source.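 The calls were made as follows, unless noted: active = cell viability at or below a set limit in both duplicate runs, the limit being the all-compound median minus 4 SD (cut at about 23% in these data, passing the limit was not always enough); inconclusive = no clear call, values can overlap the other calls; inactive = the rest.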

A short description of assay [1]: OD615 S. cerevisiae growth inhibition, permissive medium, pilot counter-assay, permissive growth control for S. cerevisiae lifespan shortening project (AID 705;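 active = growth inhibition above 25% in both replicates, a cutoff set 3 SD above the mean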). Conditions: OD615, 24 h, at 10 µM, stronger effect = higher value. A digest of the protocol: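 assay system = Saccharomyces cerevisiae strain carrying genetically modified DeaD replicative-lifespan system | technique = absorbance (optical density) at 615 nm | buffer or medium = permissive raffinose/galactose medium | timing = cells pre-grown 4 h, then 24 h compound exposure, 30 °C humidified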

Assay [2] can be described thus: viability gain of MRP-1-high H69AR cells under doxorubicin, pilot screen, MRP-1 activator project, CellTiter-Glo, duplicate (AID 807;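 active = viability increase at or above a cutoff of the median across tested compounds plus 3 SD, cut at about 8.5% in these data, passing the limit was not always enough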;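 also: compound pretreatment 18-22 h then 72 h combined with doxorubicin; 0% = doxorubicin alone and 100% = vehicle without doxorubicin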). Conditions: H69AR viability with doxorubicin, CellTiter-Glo luminescence; at 10 µM; stronger effect = higher value. In general terms: Cellular ATP, detected with luciferase, serves as a proxy for viable cell number.
The nature of assay [3]: growth suppression of beta-catenin knockout HCT116, pilot screen, human colon tumor cells (AID 823).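 Also: 0% = wells killed by 20 µM Hyamine and 100% = untreated DMSO cell wells.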 The conditions noted are these: CellTiter-Glo, 60 h, at 10 µM, stronger effect = lower value.
Assay [4] can be described thus: growth suppression of PTEN-deleted HCT116, pilot screen, cell-based, HCT116 clonal line, CellTiter-Glo (AID 824;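 active = viability at or below 27.92% in each of two runs, the all-compound median minus 4 SD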;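 also: 0% = 20 µM Hyamine control and 100% = vehicle cell control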). Conditions: 60 h, at 10 µM, stronger effect = lower value.
The nature of assay [5]: inhibitors of the yeast RAM network, pilot screen, dse1pr::URA3 reporter, 5-FOA selection (AID 869;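 active = inhibition over a set limit, the all-compound mean plus 3 SD, in both replicate runs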;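 also: 0% = DMSO wells with no growth and 100% = 10 µM 1-NA-PP1 with full growth; RAM network block rescues cells from 5-FOA so hits raise OD615 growth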). Conditions: S. cerevisiae dse1pr::URA3 5-FOA growth, OD615, 2 d; at 10 µM; stronger effect = higher value; strain carries analog-sensitive mutant Cbk1 kinase.
Assay [6] in a line: RAM signaling pathway blockade in yeast – S. cerevisiae, Pdr1DBD-CYC8 efflux-inhibited sensitized strain, primary screen (AID 1298;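 active = RAM network inhibition above 8.4% in each of two replicates, 3 SD over the compound average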;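 also: 0% = DMSO untreated cells without growth and 100% = 10 µM 1-NA-PP1 full growth; higher means more yeast growth rescued from 5-FOA killing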). Conditions: S. cerevisiae cbk1-as DSE1-URA3 strain, 5-FOA growth OD615, 2 d; at 50 µM; stronger effect = higher value.
Assay [7] is described as follows: Restrictive medium S. cerevisiae growth inhibition, OD615, pilot screen of yeast lifespan reduction project, restrictive growth control (AID 706;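 active = growth inhibition above a set limit, 3 SD over mean compound inhibition, in both replicates, cut at about 43% in these data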;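 also: modified DeaD lifespan yeast strain shifted to restrictive glucose medium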). The conditions noted are these: OD615, 48 h, at 10 µM, stronger effect = higher value. A digest of the protocol:
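System: modified S. cerevisiae. Buffer or medium: CSMM-D glucose medium. Incubation: 4 h pre-growth plus 48 h compound exposure, 30 °C. Detection: absorbance (optical density) measured at 615 nm.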

By viability is commonly meant a read-out of living cells in per cent, often relative to untreated cells. Usually inhibition stands for the change of the read-out against control, counted positive when it falls. Consider `S=C(Nc1ccccn1)c1ccccn1`, for which the growth inhibition in assay [1] is 7.06%. Moreover, the viability increase in assay [2] was -8.21%. Besides, the viability is 2.08% (active) in assay [3] and 0.72% (active) in assay [4]. Further, the inhibition in assay [5] is 1.43%. Further, the RAM network inhibition in assay [6] is 3.64%.

`CCc1ccc(NC(=O)Cn2c(=O)oc3cc(S(=O)(=O)N4CCOCC4)ccc32)cc1`: the growth inhibition in assay [1] is -11%; in assay [7], -13.3%. Besides, the viability was 99.8% in assay [3] and 89.2% in assay [4]. Moreover, the inhibition in assay [5] is 1.83%. Also, the RAM network inhibition in assay [6] is 8.19%.

`Cc1cccc(C2CC(c3ccccc3)Nc3ncnn32)c1` (configuration not stated): the values for the growth inhibition in assay [1] and in assay [7] were 3.16% and 13.8%, respectively. Further, the viability in assay [3] is 91.9%; in assay [4], 93.8%. Also, the inhibition in assay [5] is 1.7%. Moreover, the RAM network inhibition in assay [6] was 0.37%.

In the case of `O=C(O)c1cccc(N2C(=O)C3CC=C(Cl)CC3C2=O)c1` (configuration not stated), the growth inhibition in assay [1] was -4.4%; in assay [7] it was -10.2%. Also, the viability was 95.6% in assay [3] and 92.4% in assay [4]. For the same molecule, the inhibition in assay [5] is 1.16%. Moreover, the RAM network inhibition in assay [6] is 3.38%.

For `O=C(Cn1c(=O)oc2cc(S(=O)(=O)N3CCCC3)ccc21)NCc1ccccn1`, the results for the growth inhibition in assay [1] and in assay [7] were 8.21% and 0.96%, respectively. In addition, the viability is 107% in assay [3] and 104% in assay [4]. The inhibition in assay [5] was 1.01%. The RAM network inhibition in assay [6] was -0.87%.

Regarding `Cc1ccc(OCC(=O)Nc2cc(-c3nn4c(C)nnc4s3)ccc2C)cc1`, the growth inhibition in assay [1] was 0.12%. Besides, the viability increase in assay [2] was -4.09%. Also, the viability in assay [3] was 93.7%; in assay [4] it was 88%. In assay [5], the inhibition is 3.09%. In assay [6], the RAM network inhibition is 10.7%.

Regarding `COc1cc(Cl)c(C)cc1NC(=O)CSc1nnc(-c2cccnc2)n1Cc1ccco1`, the growth inhibition in assay [1] is 4.79%. For the same molecule, the viability increase in assay [2] is -3.48%. Also, the viability in assay [3] was 84.8%; in assay [4] it was 79.8%. The inhibition in assay [5] is 0.775%. The RAM network inhibition in assay [6] is 7.75%.

For the molecule `O=C(O)c1cc2c(s1)-c1ccccc1OC2`, the growth inhibition in assay [1] is 6.14%. Also, the viability increase in assay [2] is -4.32%. Moreover, the results for the viability in assay [3] and in assay [4] were 96.9% and 98.7%, respectively. The inhibition in assay [5] is 0.165%. Also, the RAM network inhibition in assay [6] was -2.9%.

In the case of `Cn1c(CNc2ccccc2O)nc2ccccc21`, the growth inhibition in assay [1] was -5.35%. Moreover, the viability increase in assay [2] was -6.1%. For the same molecule, the viability in assay [3] was 68.8%; in assay [4], 64%. In addition, the inhibition in assay [5] is 0.42%. Besides, the RAM network inhibition in assay [6] is -1.31%.

Take `CCc1ccc(Cn2nnc(C(=O)NCc3ccccc3OC)c2N)cc1`: the growth inhibition in assay [7] was 5.92%. For the same molecule, in assay [2], the viability increase was -2.2%. Further, the values for the viability in assay [3] and in assay [4] were 95% and 92%, respectively. Besides, the inhibition in assay [5] was 1.81%. Also, the RAM network inhibition in assay [6] is 4.95%.

Take `Cn1cccc1Cc1nnc(SCC(=O)NC2CCCC2)n1CCc1ccccc1`: in assay [1], the growth inhibition is -1.71%. Also, the viability increase in assay [2] is -0.59%. Further, the viability in assay [3] was 101%; in assay [4] it was 96.8%. The inhibition in assay [5] is 1.71%. Moreover, in assay [6], the RAM network inhibition is 6.53%.

As to `O=C(CSc1ccc2nnc(-c3ccc(Cl)cc3)n2n1)N1CCCC1`, the growth inhibition in assay [1] is -1.01%. In addition, the viability increase in assay [2] was -3.12%. In addition, the viability in assay [3] was 86.3%; in assay [4], 93.1%. Also, the inhibition in assay [5] was 1.32%. Further, in assay [6], the RAM network inhibition is 4.24%.

Take `Cc1csc(NC(=O)CSc2nnc(Cc3cccn3C)n2CCc2ccccc2)n1`: in assay [1], the growth inhibition is 11%. Besides, in assay [2], the viability increase was -3.58%. The results for the viability in assay [3] and in assay [4] were 87.1% and 82.6%, respectively. Further, in assay [5], the inhibition is 0.505%. Moreover, the RAM network inhibition in assay [6] is 9.43%.

For the molecule `CCOc1ccccc1N1CSC2=C(C#N)C(c3c(OC)ccc4ccccc34)CC(=O)N2C1` (configuration not stated), in assay [1], the growth inhibition is 4.14%. Moreover, in assay [2], the viability increase is -6.32%. Moreover, the viability was 67.3% in assay [3] and 65.5% in assay [4]. Also, in assay [5], the inhibition was 3.73%. In addition, the RAM network inhibition in assay [6] was 3.99%.

As for `CCOC(=O)c1c(N)sc2c(OC)c(Br)ccc12`, the growth inhibition in assay [1] is 21.3%. The viability increase in assay [2] was 0.76%. The figures for the viability in assay [3] and in assay [4] were 99.8% and 102%, respectively. The inhibition in assay [5] is -2.46%. In addition, in assay [6], the RAM network inhibition is 5.62%.

Take `Cc1ccc(-c2nn3c(C)nnc3s2)cc1NC(=O)c1ccc(Br)o1`: in assay [1], the growth inhibition was 4.25%. In addition, the viability increase in assay [2] is -3.03%. Also, the values for the viability in assay [3] and in assay [4] were 105% and 93%, respectively. Besides, in assay [5], the inhibition is 3%. Also, in assay [6], the RAM network inhibition is 8.4%.

Regarding `CCOC(=O)c1ccc(NC(=O)CSc2nc3c(c(=O)n2CC)SC(C)C3)cc1` (configuration not stated), the growth inhibition in assay [7] was -18.3%. For the same molecule, in assay [2], the viability increase is -3.44%. The values for the viability in assay [3] and in assay [4] were 84% and 80.8%, respectively. In assay [5], the inhibition is 0.12%. The RAM network inhibition in assay [6] was 3.13%.

Turning to `CC(=O)C1=C(C)Nc2cc(C(F)(F)F)ccc2S1`, the growth inhibition in assay [7] is 27.2%. Moreover, the viability increase in assay [2] was -1.14%. The viability is 93.6% in assay [3] and 85.7% in assay [4]. The inhibition in assay [5] is 1.77%. Further, the RAM network inhibition in assay [6] was 4.09%.

Turning to `CCN1CCN(C(=O)CS(=O)Cc2nc(-c3ccc(OC)cc3)oc2C)CC1` (configuration not stated), in assay [7], the growth inhibition was -7.22%. In addition, in assay [2], the viability increase was -0.78%. Further, the viability in assay [3] is 104%; in assay [4] it was 100%. Besides, the inhibition in assay [5] was 0.945%. Further, the RAM network inhibition in assay [6] was 1.04%.

As to `CC(=O)NC(=S)c1c(N)n(Cc2ccccc2)c(=O)n(C)c1=O`, the growth inhibition in assay [1] was 19.2%. Further, in assay [2], the viability increase is -3.97%. Further, the figures for the viability in assay [3] and in assay [4] were 84.6% and 80%, respectively. In addition, the inhibition in assay [5] is 0.92%. Also, the RAM network inhibition in assay [6] is 4.62%.

Take `O=C(CSc1nnc(-c2ccccn2)n1Cc1ccco1)c1ccccc1`: the growth inhibition in assay [1] was 0.135%. The viability increase in assay [2] is -3.34%. Further, the viability in assay [3] was 98.1%; in assay [4], 95.2%. Besides, the inhibition in assay [5] is 0.485%. Further, in assay [6], the RAM network inhibition was 7.41%.

As to `Fc1ccc(-c2nnc3ccc(N4CCc5ccccc5C4)nn23)cc1`, in assay [1], the growth inhibition is 14.2%. Besides, the viability increase in assay [2] is -7.99%. Also, the viability in assay [3] is 2.21% (active); in assay [4], 1.42% (active). For the same molecule, in assay [5], the inhibition is 2.02%. In addition, the RAM network inhibition in assay [6] was 3.14%.
